Drawing on ChEMBL document CHEMBL4513216, “Probing the Open Global Health Chemical Diversity Library for Multistage-Active Starting Points for Next-Generation Antimalarials” (ACS Infect Dis, 2020), this text covers cytotoxicity for 96 compounds.

This data set is described as follows: Toxicity liver stage against HepG2, at 10uM. It counts as cell-based. Particulars: human, HepG2-A16-CD81EGFP cells; read-out: INHIBITION
Further details: test concentration 10 uM, cell line HepG2-A16-CD81EGFP. The essentials:
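Uninfected HepG2-A16-CD81EGFP cells, 3 × 10^3 per well, 1536-well, plated on prespotted compound at 10 μM final, parasite-free screening media added to match infected plates; puromycin 10 μM positive, DMSO 0.5% negative; run in parallel with 48 h PbLuc assay at 37 °C, 5% CO2; viability by CellTiter-Glo luminescence, normalized to controls.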
With `O=c1c2ccccc2nc2n1C(CSc1ccc(Br)cc1)CN2` (stereo unspecified), the cytotoxicity at 10 µM is 6.76%.
For the compound `CN(C(=O)c1cccc(C#N)c1)c1nnc(C2CCOC2)s1` (stereo unspecified), the cytotoxicity at 10 µM worked out at 5.96%.
In the case of `CS(=O)(=O)N1C[C@@H]2OCC(=O)N(CC3CC3)[C@@H]2C1`, the cytotoxicity at 10 µM was -13.8%.
Take `CC(=O)N1N=C(c2ccccc2)OC1C(=O)N(C)Cc1ccccc1` (stereo unspecified): the cytotoxicity at 10 µM stood at 2.37%.
Take `CN1CCN(CCCNC(=O)c2nc3ccccc3c(=O)[nH]2)CC1`: the cytotoxicity at 10 µM is -5.46%.
Take `COC(=O)[C@H](CC(C)C)NC(=O)c1snnc1-c1ccc(OC)cc1`: the cytotoxicity at 10 µM was 10.1%.
For `CC(=O)N1CCc2ccc(NC(=O)c3cn(C)nn3)cc2C1` the value was 5.45%.
As for `COCC(=O)N1CCC2(COCc3cnc(NCc4ccco4)nc32)C1` (stereo unspecified), the cytotoxicity at 10 µM is -1.75%.
Take `Cc1ccc(N2CC[C@H]3OCC[C@@]3(C(=O)N(C)C)C2)nn1`: the cytotoxicity at 10 µM worked out at 1.11%.
For the compound `CSc1[nH]nc(NC(=O)c2cccs2)c1C#N`, the cytotoxicity at 10 µM was -1.04%.
Turning to `CCCNCc1ncc(C)c(OC)c1C`, the cytotoxicity at 10 µM stood at 0.105%.
For the compound `COc1ccc(-n2nnnc2C2(NCc3ccco3)CCCCC2)cc1`, the cytotoxicity at 10 µM came to 9.65%.
In the case of `CN1CCN(C(=O)[C@@H]2CN(C)C[C@]23COc2ccc(F)cc2C3=O)CC1`, the cytotoxicity at 10 µM was determined as 3.06%.
As to `Cc1nc(C)n(CCC(=O)N2CCc3ncc(Cl)cc3C2)n1`, the cytotoxicity at 10 µM came to 2.67%.
For `CS(=O)(=O)c1cn[nH]c1C1CCCN1C(=O)c1cccnc1` (stereo unspecified), the cytotoxicity at 10 µM is -14.6%.
For `Cc1noc(C2(C)CCCN(C(=O)c3cnn(C)c3)C2)n1` (stereo unspecified), the cytotoxicity at 10 µM was -17.3%.
Turning to `CN(C)c1cc(C2CCCN2Cc2ccccc2OCC(=O)O)ccn1` (stereo unspecified), the cytotoxicity at 10 µM was -3.8%.
With `NCc1cnn(-c2ccccc2C(=O)NCCc2ccccn2)c1`, the cytotoxicity at 10 µM was -19.5%.
As to `O=c1ccn([C@H]2CCN(Cc3ncc[nH]3)CC[C@@H]2O)c(=O)[nH]1`, the cytotoxicity at 10 µM was 13%.
The same measure for `COCC(=O)N1CCCC(c2noc3nc(C)cc(C(F)(F)F)c23)C1` (stereo unspecified): -2.25%; for `CN(C)C(=O)CN1CCC(c2cccc(Cc3ccc(F)cc3)n2)CC1`: -22.3%.
On to `O=C(c1ccccn1)N1CCCC(c2cc(C(F)F)n3ncnc3n2)C1` (stereo unspecified), for which the cytotoxicity at 10 µM is -1.74%.
The same measure for `O=S1(=O)NC2(CCCN(CCc3ccccc3)C2)COc2ccccc21` (stereo unspecified): 7.47%; for `Cn1cc(CNCC(c2ccc(Cl)cc2)n2cccn2)cn1` (stereo unspecified): 1.21%; for `CCCn1ccnc1-c1cccc(NC(=O)[C@H]2CCC(=O)N2)c1`: -4.97%.
As for `CCOC(C)C(=O)Nc1ccnn1-c1ccccc1C` (stereo unspecified), the cytotoxicity at 10 µM is -7.89%.
For `COc1cccc(CCNC(=O)c2ccc(=O)n(C)c2)c1` the value was -9.08%.
For `CCOc1cccc(CCNC(=O)NC2CCc3[nH]ncc3C2)n1` (stereo unspecified), the cytotoxicity at 10 µM worked out at 8.95%.
As for `CC(Cn1cccn1)Nc1cnc2ccccc2n1` (stereo unspecified), the cytotoxicity at 10 µM is -7.67%.
As to `N#CCCN(Cc1ccco1)C(=O)C1CCCc2ccccc21` (stereo unspecified), the cytotoxicity at 10 µM is -4.27%.
For `O=S(=O)(NCCc1ccccc1C(F)(F)F)N1CCOCC1`, the cytotoxicity at 10 µM turned out to be 9.08%.
Consider `N#Cc1cccc(NC(=O)N(CC(F)F)C2CC2)c1`, for which the cytotoxicity at 10 µM was -16.1%.
Consider `CC(C)C1CCC(N2CCN(CCCS(C)(=O)=O)CC2)CC1` (stereo unspecified), for which the cytotoxicity at 10 µM came out at 0.803%.
`O=C(CN1CCc2cncnc2C1)NC(c1ccccc1)C1CC1` (stereo unspecified): the cytotoxicity at 10 µM is -9.1%.
For `CNS(=O)(=O)c1ccc(CNC(=O)Nc2cc(C)on2)s1` the value was -2.34%; for `CC(C)(C)c1cnc(CN2CCN(c3ncccn3)CC2)o1`, -18.1%; for `CCC(NC(=O)c1cc(OC)c2c(c1)OCCO2)c1cccs1` (stereo unspecified), -6.66%.
Turning to `CC(C)n1ccc(C(=O)NCC(O)c2c(Cl)cccc2Cl)n1` (stereo unspecified), the cytotoxicity at 10 µM worked out at 1.81%.
Turning to `Cc1nn(CC(C)C)c(C)c1CC(=O)N1CCCC(CNS(C)(=O)=O)C1` (stereo unspecified), the cytotoxicity at 10 µM worked out at 0.246%.
Consider `CCOCCOCc1cccc(CNc2cncc(-n3cccn3)n2)c1`, for which the cytotoxicity at 10 µM worked out at 7.74%.
Turning to `CC(C)(C)OC(=O)NC(C)(C)c1noc(CSc2ccccn2)n1`, the cytotoxicity at 10 µM came to 9.18%.
Regarding `Cc1cc(S(=O)(=O)Nc2cccc(OC(F)F)c2)sc1C(=O)O`, the cytotoxicity at 10 µM was -0.229%.
For `CC(NC(=O)C1=NN(C)C(=O)CC1)c1cccc(Cl)c1` (stereo unspecified) the value was -2.45%; for `CCn1cc(C(=O)Nc2ccc(C)cc2C(=O)NC)cn1`, 5.81%; for `CS(=O)(=O)Cc1cc(F)ccc1NCc1nnsc1Cl`, -12.2%.
Take `Cc1cccc(C(=O)N2CCCN(CCc3scnc3C)CC2)c1`: the cytotoxicity at 10 µM was -2.52%.
For `CN(c1cccc(C#N)c1)S(=O)(=O)c1cc(C(=O)O)ccc1Cl`, the cytotoxicity at 10 µM is -5.94%.
The same measure for `CC(C)OCCN1CCc2cncnc2C1`: -7.52%.
Regarding `Cc1ccc(-n2c(C)nnc2SCC(O)COCc2ccco2)cc1` (stereo unspecified), the cytotoxicity at 10 µM was -11.6%.
For `N#Cc1cc(NS(=O)(=O)CC2CCCCO2)ccc1F` (stereo unspecified) the value was -14.1%.
In the case of `CCc1c(C)nc2ccccc2c1N1CCC(O)CC1`, the cytotoxicity at 10 µM is 0.395%.
`COc1cc(OC)c(CNC(=O)NCC(=O)N2CCCC2)c(OC)c1`: the cytotoxicity at 10 µM was found to be 10.4%.
With `Cc1cccc(C(=O)NC2CCN(c3cnn(C)c3)C2=O)n1` (stereo unspecified), the cytotoxicity at 10 µM came out at 3.48%.
Turning to `CN(C)CC(=O)N1Cc2nc(C(=O)NCc3ccccc3)oc2C1`, the cytotoxicity at 10 µM was -81.5%.
Regarding `O=C(C1CCC1)N1CCc2onc(Cn3cccn3)c2C1`, the cytotoxicity at 10 µM is -1.13%.
Consider `CCOCC1CC2(CCN(C(=O)c3ccccc3F)CC2)CO1` (stereo unspecified), for which the cytotoxicity at 10 µM came to 2.26%.
As to `CCNc1nc2c(s1)C(=O)CN(C(=O)NCCc1ccccc1)C2`, the cytotoxicity at 10 µM is 3.3%.
For `Cc1nccn1CCCn1c(=O)cnc2ccccc21`, the cytotoxicity at 10 µM came to 1.53%.
On to `CCCc1cc(C(=O)N(Cc2cccnc2)C[C@@H]2CCC(=O)N2)no1`, for which the cytotoxicity at 10 µM stood at 6.82%.
For `O=C(CCc1cc2n(n1)CCCN(CCc1ccccc1)C2)NC1CC1`, the cytotoxicity at 10 µM stood at 12%.
With `COc1cccc(N2CCN(Cc3ccc4occc4c3)CC2=O)c1`, the cytotoxicity at 10 µM was 24%.
Take `COc1cccc2c1OCC(C(=O)NCCn1nc(C)c(Cl)c1C)C2` (stereo unspecified): the cytotoxicity at 10 µM is -5.89%.
Take `O=C(O)C1(Cc2ccc(F)cc2)CCCN(Cc2ccncc2)C1` (stereo unspecified): the cytotoxicity at 10 µM was -0.566%.
Turning to `CCn1nc(C)c(NC(=O)CN2CC[C@@H](F)C2)c1C`, the cytotoxicity at 10 µM was -1.2%.
With `CC(C)c1ccc(CC(=O)N2CCCC3(CN(C)C(=O)O3)C2)cc1` (stereo unspecified), the cytotoxicity at 10 µM is 16.2%.
In the case of `CCc1nc(C)c(CN2CCOC(Cc3ccccc3Cl)C2)[nH]1` (stereo unspecified), the cytotoxicity at 10 µM is -0.527%.
With `CCO[C@H]1C[C@@H](O)C12CCN(C(=O)CN1CCCCCC1=O)CC2`, the cytotoxicity at 10 µM was determined as 2.71%.
With `CN(C)C(Cn1ccnc1-c1ccccc1C(=O)O)c1ccccc1Cl` (stereo unspecified), the cytotoxicity at 10 µM was -0.966%.
In the case of `COc1ccccc1-c1noc(CCC(=O)NC(C)Cn2cccn2)n1` (stereo unspecified), the cytotoxicity at 10 µM was determined as 5.67%.
On to `Cc1cccc(=O)n1CCC(=O)N1CCC2(CC1)OCCCC2O` (stereo unspecified), for which the cytotoxicity at 10 µM is -1.95%.
Turning to `CC(=O)Nc1ccc(C(=O)N(C)C(C)Cc2cc(C)ccn2)cn1` (stereo unspecified), the cytotoxicity at 10 µM was found to be 1.32%.
For the compound `Cc1ccccc1N1CCN(C(=O)Cn2ccnc2)CC1=O`, the cytotoxicity at 10 µM was -1.86%.
For `Cc1ccccc1OCC1CCCN(C(=O)CN(C)C2CCNCC2)C1` (stereo unspecified) the value was -5.54%; for `O=C(Cn1ccnc1)N1C[C@@H]2CC[C@H](Oc3ccccc3)[C@@H]2C1`, -3.71%.
Take `O=S(=O)(c1ccccc1)N1CCCCC1c1cc[nH]n1` (stereo unspecified): the cytotoxicity at 10 µM was found to be 7.65%.
Regarding `CCc1nc(C2CCCN2C(=O)c2ccc(N(C)C)nn2)no1` (stereo unspecified), the cytotoxicity at 10 µM was -11.4%.
The same measure for `COCc1ccc(C(=O)NCCCNc2ccc(C(F)(F)F)cn2)cc1`: 2.13%; for `COCC(=O)NC(C)Cc1cccc(Cl)c1` (stereo unspecified): -8.72%.
For `Cn1ccnc1CN1CCN(Cc2noc(-c3ccccc3)n2)CC1`, the cytotoxicity at 10 µM was found to be 1.08%.
Regarding `Cc1cnn(CCC(=O)N2CCCN(c3cccnn3)CC2)c1`, the cytotoxicity at 10 µM stood at 1.47%.
Turning to `Cc1nc(CN2CCN(C(=O)c3cc(C4CC4)on3)CC2)cs1`, the cytotoxicity at 10 µM turned out to be 2.21%.
The same measure for `c1ccc2oc(CCCN3CCOC(Cn4cccn4)C3)nc2c1` (stereo unspecified): 0.987%; for `Cc1noc(C)c1-c1cccc(C2CN(CC(=O)N(C)C)CCO2)n1` (stereo unspecified): 0.025%.
For `Cc1ccc(CN(CCCn2ccnc2)Cc2cnn(C)c2)s1`, the cytotoxicity at 10 µM is -18%.
Consider `O=C(NCC1CCOCC1)[C@H]1C[C@@H]2CCN(c3nncs3)C[C@@H]2O1`, for which the cytotoxicity at 10 µM was found to be 1.73%.
Turning to `O=C(c1ccco1)N1CC[C@@H]2O[C@H](COCCN3CCCC3)CC[C@@H]21`, the cytotoxicity at 10 µM was -100%.
Consider `Cc1ccc(CN2CCn3c(CN4CCN(C)CC4)cnc3C2C)s1` (stereo unspecified), for which the cytotoxicity at 10 µM worked out at 8.39%.
With `Cc1ccc(CNC(c2cccc(F)c2)c2nccn2C)o1` (stereo unspecified), the cytotoxicity at 10 µM was found to be 5.48%.
Take `Cc1cccc(COC[C@@H]2CC[C@H]3[C@H](CCN3C(=O)CC3CC3)O2)n1`: the cytotoxicity at 10 µM is -64.8%.
Turning to `O=C1CO[C@@H]2CN(Cc3cccs3)C[C@H]2N1CC1CC1`, the cytotoxicity at 10 µM was -2.32%.
For `Cc1cncc(C(=O)N2C[C@H]3CCC[C@@]3(COc3ccccn3)C2)c1` the value was 1.08%; for `CN(C)CC1CN(Cc2ccc(F)cc2)Cc2nccn2C1` (stereo unspecified), -71.1%; for `CC(C)C(N)CNS(=O)(=O)Cc1cccc2cccnc12` (stereo unspecified), -9.32%.
For `CN(C)C(=O)COC[C@]12COC[C@H]1CN(CCc1ccccc1)C2`, the cytotoxicity at 10 µM is -1.69%.
In the case of `O=C(NCc1ccccc1)C1=NOC2(CCNC2)C1` (stereo unspecified), the cytotoxicity at 10 µM worked out at 0.213%.
As for `CN1C(=O)[C@@H]2CC[C@H]1CN(S(=O)(=O)c1ccc(Cl)cc1Cl)C2`, the cytotoxicity at 10 µM is 1.47%.
